Assay outcomes as filed in PubChem BioAssay.
Compounds with a hit are over-represented: about 4.5% of the library has one in this group of screens.
CHO parental Ca: counter-screen for OX1R antagonists: effect in parental CHO cells; inhibition, % at 5.6 µM; 330,000 tested, 0.63% active; parental CHO-K1, ATP-induced calcium, Fluo-8 fluorescence; AID 463079;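 active = inhibition above that plate's mean sample inhibition plus 3 SD, cut at about 26% in these data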;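 also: 0% = ATP-challenged DMSO wells and 100% = DMSO wells without ATP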
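Assay system – parental CHO cells · Reagent – ATP stimulus · Detection – intracellular calcium via Fluo-8 no-wash fluorescent dye · Evaluation – percent inhibition of ATP-evoked calcium rise, normalized to controls · Controls – ATP wells versus no-ATP DMSO wells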
OX1R antag-1: human HCRTR1 antagonism | O43613 | CHO/OX1R cells, Fluo-8 calcium fluorescence, orexin A | inhibition, % at 5 µM | 330,000 tested, 0.43% active;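 active = inhibition above its plate's threshold, mean inhibition of all tested compounds on the plate plus 3 SD, cut at about 37% in these data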;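 also: 0% = orexin A challenge wells and 100% = SB-334867-A antagonist wells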
Target sequence (O43613 whole entry, looked up): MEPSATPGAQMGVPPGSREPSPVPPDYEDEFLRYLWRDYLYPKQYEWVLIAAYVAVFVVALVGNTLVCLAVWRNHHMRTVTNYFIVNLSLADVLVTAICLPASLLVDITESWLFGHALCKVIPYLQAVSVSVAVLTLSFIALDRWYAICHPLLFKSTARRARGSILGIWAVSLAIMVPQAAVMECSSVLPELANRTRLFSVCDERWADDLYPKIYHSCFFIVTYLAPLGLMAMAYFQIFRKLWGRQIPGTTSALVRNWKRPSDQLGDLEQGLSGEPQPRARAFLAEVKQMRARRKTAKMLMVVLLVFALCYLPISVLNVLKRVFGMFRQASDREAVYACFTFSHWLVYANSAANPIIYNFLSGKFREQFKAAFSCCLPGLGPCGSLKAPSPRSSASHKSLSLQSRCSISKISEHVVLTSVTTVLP
OX1R antag-2: blocks the human orexin 1 receptor; O43613; OX1R-expressing cells, FRET antagonist read-out; inhibition, % at 6.6 µM; 330,000 tested, 1.8% active; in the data active = inhibition mostly above about 38%, no sharp cut-off; inactive = mostly below about 40%;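 also: 0% = agonist challenge alone and 100% = reference antagonist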
TAAR1 antag: antagonists of human TAAR1 | inhibition, % at 3 µM | 360,000 tested, 1.5% active | CHO RD-HGA16 TAAR1, Fluo-8 calcium fluorescence, antagonist | AID 624466;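 active = inhibition above a per-plate cutoff, the mean inhibition of test compounds on that plate plus 3 SD, cut at about 49% in these data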;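 also: 0% = DMSO plus EC80 beta-PEA response and 100% = DMSO alone without agonist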
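Test system: RD-HGA16 CHO cells with stable hTAAR1 and Gα16 / Probe or stimulus: EC80 β-phenethylamine stimulus / Times: seeding 17-24 h prior, 75-min 37 °C, 30-min RT dye loading / Detection: Fluo-8 calcium-sensitive fluorescence / Read-out basis: % inhibition scaled between DMSO and EC80 PEA controls / Repeats: singlicate, one well per test compound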
GPR7 antagonist: human neuropeptides B/W receptor 1 antagonism. AID 1861. 290,000 tested, 1.1% active. GPR7-expressing cells, fluorescence antagonist assay. P48145. inhibition, % at 4.4 µM; in the data active = inhibition above about 16%, passing the limit was not always enough;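 also: cells stimulated with the agonist NPW; 0% = agonist with vehicle and 100% = vehicle without agonist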
TAAR1 agonist: human TAAR1 agonism. 360,000 tested, 0.99% active. CHO RD-HGA16 TAAR1, Fluo-8 calcium fluorescence; vehicle wells 0%, saturating PEA agonist 100%. AID 624467. activation, % at 3 µM;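 active = activation above the mean activation of all test compounds in the run plus 3 SD, cut at about 38% in these data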
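Assay system: CHO-derived RD-HGA16 cells with stable Gα16 and human TAAR1; timing: 17-24 h seeding, 75 min 37 °C dye, 30 min RT; read-out: % activation from peak over basal fluorescence ratio, DMSO-to-PEA scaled; measured by: kinetic Fluo-8 calcium fluorescence; benchmarks: low control DMSO, high control PEA (EC100); doses: 3 µM single concentration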
* = called active by the depositor.

Results for Cc1cc(Br)ccc1NC(=O)CN(C)C(=O)C1CCN(c2ncnc3sc(C)c(C)c23)CC1 ?
TAAR1 antag: 57*; TAAR1 agonist: 12

How did Cc1nnc(N/N=C/c2ccc(Br)cc2)n1N do in these assays?
CHO parental Ca: -4; OX1R antag-1: -2; OX1R antag-2: 33; TAAR1 antag: -3; GPR7 antagonist: 9; TAAR1 agonist: 0

Results for Cc1cc(C)cc(-n2cccc2/C=C2/C(=N)N3C(=NC2=O)SN=C3S(C)(=O)=O)c1 ?
CHO parental Ca: -1; OX1R antag-1: -5; OX1R antag-2: 51*; TAAR1 antag: 30; GPR7 antagonist: -1; TAAR1 agonist: 0

Results for C/C=C(/C)C(=O)O[C@@H]1c2c(ccc3ccc(=O)oc23)OC(C)(C)[C@@H]1OC(=O)/C(C)=C\C ?
CHO parental Ca: 62*; OX1R antag-1: -11; OX1R antag-2: 19; TAAR1 antag: 32; GPR7 antagonist: -2; TAAR1 agonist: 0

How did CC(C)Cn1c(SCC(N)=O)nnc1-c1cccc(S(=O)(=O)N2CCOCC2)c1 do in these assays?
CHO parental Ca: -1; OX1R antag-1: -7; OX1R antag-2: 1; TAAR1 antag: -4; TAAR1 agonist: 3

Results for CCOC(=O)[C@]12CCCC=C1N(Cc1ccc(Cl)cc1Cl)C(=O)[C@H](CC(=O)N1CCN(C(=O)c3ccco3)CC1)C2 ?
TAAR1 antag: -22; TAAR1 agonist: 0

What do the screens show for `CN(C)c1ccc(/C=C/c2nc3ccccc3c(=O)n2CCO)cc1`?
CHO parental Ca: 7; OX1R antag-1: 3; OX1R antag-2: 52*; TAAR1 antag: 28; GPR7 antagonist: 1; TAAR1 agonist: 19

What do the screens show for `COc1ccc(CCNc2ncnc3sccc23)cc1OC`?
CHO parental Ca: 76*; OX1R antag-1: 42*; OX1R antag-2: 58; TAAR1 antag: 32; GPR7 antagonist: 9; TAAR1 agonist: 11

How did Cc1ccc(S(=O)(=O)N2CCN(c3nc(C)nc4sc(C)c(C)c34)CC2)cc1 do in these assays?
GPR7 antagonist: 14*

How did CCOC(=O)C1CCN(C2=C(NS(=O)(=O)c3ccc(Br)cc3)C(=O)c3ccccc3C2=O)CC1 do in these assays?
CHO parental Ca: -33; OX1R antag-1: -41; OX1R antag-2: 75*; TAAR1 antag: -2; GPR7 antagonist: -9; TAAR1 agonist: -3

What do the screens show for `COCCCn1c(C(=O)NCCN2CCOCC2)cc2c(=O)n3ccccc3nc21`?
CHO parental Ca: -6; OX1R antag-1: -18; OX1R antag-2: 52; TAAR1 antag: 4; GPR7 antagonist: -3; TAAR1 agonist: 1

Results for O=C(Cc1ccccc1)NCc1ccc(-n2cccc2)cc1 ?
CHO parental Ca: -8; OX1R antag-1: -18; OX1R antag-2: 12; TAAR1 antag: 13; GPR7 antagonist: -6; TAAR1 agonist: 38*

Results for COc1ccc2[nH]c(=O)c(CN(CC3CCCO3)S(=O)(=O)c3ccccc3)cc2c1 (centres undefined) ?
CHO parental Ca: -31; OX1R antag-1: -21; OX1R antag-2: 15; TAAR1 antag: 41; GPR7 antagonist: -19; TAAR1 agonist: 14

What do the screens show for `CCOC(=O)c1cc2c(=O)n3ccccc3nc2n(CCOC)c1=NC(=O)c1c(-c2c(F)cccc2Cl)noc1C`?
CHO parental Ca: -10; OX1R antag-1: -10; OX1R antag-2: 7; TAAR1 antag: -11; GPR7 antagonist: -2; TAAR1 agonist: 1

What do the screens show for `C=CCn1c(SCC(=O)c2cc(C)n(C(C)COC)c2C)nc2sc(C)c(C)c2c1=O` (centres undefined)?
CHO parental Ca: 36*; OX1R antag-1: -6; OX1R antag-2: 10; TAAR1 antag: 24; GPR7 antagonist: -7; TAAR1 agonist: 10

How did CN(CC(=O)Nc1ccc(Cl)cc1)C(=O)c1cccc(S(=O)(=O)N2CCN(Cc3ccccc3)CC2)c1 do in these assays?
CHO parental Ca: 37*; OX1R antag-1: 32; OX1R antag-2: 36; TAAR1 antag: 50*; TAAR1 agonist: 18

Results for Cc1ccc(C2NC(=O)c3n[nH]c(C)c32)cc1 (centres undefined) ?
TAAR1 antag: -16; TAAR1 agonist: 0

How did S=C(NCCCCN(Cc1ccc(Cl)cc1)c1ccc(Br)cn1)NCCCc1cnc[nH]1 do in these assays?
TAAR1 antag: 31; TAAR1 agonist: 38*

What do the screens show for `CC(C)c1ccc(C(C)NC(=S)NC2CCCCC2)cc1` (centres undefined)?
TAAR1 antag: 17; GPR7 antagonist: -16; TAAR1 agonist: 12

What do the screens show for `COc1cccc(CN2CCN(Cc3cccc(Oc4ccccc4)c3)CC2)c1OC`?
CHO parental Ca: -24; OX1R antag-1: -40; OX1R antag-2: 9; TAAR1 antag: -16; GPR7 antagonist: -7; TAAR1 agonist: 15

What do the screens show for `COCCN(C(=O)COC(=O)c1ccco1)c1c(N)n(Cc2ccccc2)c(=O)[nH]c1=O`?
CHO parental Ca: 0; OX1R antag-1: 3; OX1R antag-2: 10; TAAR1 antag: -32; TAAR1 agonist: 5

How did Cc1ccc(NC(=S)NNC(=O)c2cccc([N+](=O)[O-])c2)cc1Cl do in these assays?
CHO parental Ca: -15; OX1R antag-1: -15; OX1R antag-2: 40*; TAAR1 antag: -20; GPR7 antagonist: -10; TAAR1 agonist: 1

Results for COc1ccc(C(=O)Nc2cccc([N+](=O)[O-])c2)cc1Br ?
CHO parental Ca: 9; OX1R antag-1: -1; OX1R antag-2: 25; TAAR1 antag: 7; GPR7 antagonist: 6; TAAR1 agonist: 19

How did O=C(O)c1cccc(N2C(=O)CSC2c2ccccc2)c1 (centres undefined) do in these assays?
CHO parental Ca: -1; OX1R antag-1: 18; OX1R antag-2: -3; TAAR1 antag: 1; GPR7 antagonist: -12; TAAR1 agonist: 3

Results for O=[N+]([O-])c1cnc(Sc2ccncn2)s1 ?
CHO parental Ca: 24; OX1R antag-1: 18; OX1R antag-2: 72*; TAAR1 antag: -20; GPR7 antagonist: 4; TAAR1 agonist: 3

Results for CCOC(=O)Cc1csc2nc(-c3ccccc3)nn12 ?
CHO parental Ca: -21; OX1R antag-1: -18; OX1R antag-2: 7; TAAR1 antag: -1; GPR7 antagonist: -1; TAAR1 agonist: 3

How did CCOC(=O)N1CCC(=NNc2ccc(S(N)(=O)=O)cc2[N+](=O)[O-])CC1 do in these assays?
CHO parental Ca: -2; OX1R antag-1: -2; OX1R antag-2: 59*; TAAR1 antag: -10; GPR7 antagonist: -8; TAAR1 agonist: 5

How did Cn1c(Oc2ccccc2NCc2cc(Br)ccc2O)cc(=O)n(C)c1=O do in these assays?
CHO parental Ca: -19; OX1R antag-1: -1; OX1R antag-2: 32; TAAR1 antag: -8; GPR7 antagonist: 10; TAAR1 agonist: 22
